Key:
[1] = tested on: Rattus norvegicus; experiment: AUC (0-inf) in rat assessed as radioactivity at 10 mg/kg, iv; type: ADME, organism-based, Plasma; design: time infinity, dose 10 mg/kg, route intravenous; conditions: in vivo
How it was run: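 [14C]CS-023 with unlabeled drug in saline, 10 mg/kg single i.v. bolus (rats via tail vein, 4.58 MBq/kg; monkeys via cephalic vein, 3 MBq/kg). Blood drawn with heparin (rat jugular, monkey femoral vein) at set times. Plasma centrifuged at 4°C, and total radioactivity counted by liquid scintillation with tissue solubilizer. Quantitation limit was twice background.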

[2] = tested on: Rattus norvegicus; experiment: Fecal excretion ratio in rat assessed as radioactivity at 10 mg/kg, iv after 7 days; type: ADME, organism-based; design: dose 10 mg/kg, route intravenous; conditions: in vivo, 168 h
How it was run: (§1)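 Rats were dosed i.v. via the tail vein with [14C]CS-023 at 10 mg/kg (4.58 MBq/kg) in saline, then kept in individual metabolic cages for separate urine and feces collection over 7 days. Samples up to 24 h were collected at around 4°C into 0.5 M MOPS pH 6.0, and feces were homogenized. Radioactivity was measured by liquid scintillation counting. Parent drug and metabolite were apportioned by silica TLC (3% NaCl:acetonitrile 2:1) with imaging-plate analysis. n=4.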

[3] = tested on: Macaca fascicularis; experiment: Fecal excretion ratio in monkey assessed as radioactivity at 10 mg/kg, iv after 7 days; conditions: cynomolgus monkey, in vivo, 168 h
[4] = tested on: Rattus norvegicus; experiment: Urinary excretion ratio in rat assessed as radioactivity at 10 mg/kg, iv after 7 days; type: ADME, organism-based, Urine; design: dose 10 mg/kg, route intravenous; conditions: in vivo, 168 h; how it was run: as §1
[5] = tested on: Macaca fascicularis; experiment: Urinary excretion ratio in monkey assessed as radioactivity at 10 mg/kg, iv after 7 days; conditions: cynomolgus monkey, in vivo, 168 h
[6] = tested on: Macaca fascicularis; experiment: AUC (0-inf) in monkey assessed as radioactivity at 10 mg/kg, iv; conditions: cynomolgus monkey, in vivo
[7] = tested on: Rattus norvegicus; experiment: Biliary excretion in bile duct cannulated rat assessed as radioactivity at 10 mg/kg, iv after 48 h; type: ADME, organism-based; design: dose 10 mg/kg, route intravenous; conditions: in vivo
How it was run: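 Rats had bile-duct cannulation by laparotomy under diethyl ether and were housed in Bollman cages. They were then dosed i.v. with [14C]CS-023 at 10 mg/kg in saline. Bile was collected on ice over set intervals, and radioactivity was measured by liquid scintillation counting.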

C[C@@H](O)[C@H]1C(=O)N2[C@@H]1[C@@H](C)C(S[C@H]1C[C@@H](C(=O)N3CC[C@H](NC(=O)CNC(=N)N)C3)N(C)C1)=[14C]2C(=O)O
AUC [1]: 26800 ng·h/mL
Activity [2]: 12.5%
Activity [3]: 7.5%
Activity [4]: 87.1%
Activity [5]: 88%
AUC [6]: 87400 ng·h/mL
Activity [7]: 0.54%

— ChEMBL document CHEMBL1142153, “Pharmacokinetics and disposition of CS-023 (RO4908463), a novel parenteral carbapenem, in animals” (Antimicrob Agents Chemother, 2007)
